Compound activity (PubChem BioAssay)
PAD4 inh: inhibitors of human PAD4; Q9UM07; recombinant PAD4, RCA probe fluorescence polarization; inhibition, % at 6.36 µM; hit rate 0.41% among 330,000; AID 485272;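 active means percent inhibition above a cutoff equal to the mean of all tested compounds plus 3 SD, cut at about 15% in these data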;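 further: 0% = PAD4 with RCA probe and DMSO and 100% = probe without PAD4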
ABHD4 inh: ABHD4 (mouse) inhibition, primary FP screen; inhibition, % at 8.92 µM; Q8VD66; AID 720543; purified mABHD4, FP-Rh probe fluorescence polarization; hit rate 0.54% among 370,000;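 active means inhibition exceeding the mean over every tested compound plus 3 SD, cut at about 30% in these data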;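 further: 0% = plate median of compound wells and 100% = S159A mutant with DMSO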
Target sequence (Q8VD66 whole entry, looked up): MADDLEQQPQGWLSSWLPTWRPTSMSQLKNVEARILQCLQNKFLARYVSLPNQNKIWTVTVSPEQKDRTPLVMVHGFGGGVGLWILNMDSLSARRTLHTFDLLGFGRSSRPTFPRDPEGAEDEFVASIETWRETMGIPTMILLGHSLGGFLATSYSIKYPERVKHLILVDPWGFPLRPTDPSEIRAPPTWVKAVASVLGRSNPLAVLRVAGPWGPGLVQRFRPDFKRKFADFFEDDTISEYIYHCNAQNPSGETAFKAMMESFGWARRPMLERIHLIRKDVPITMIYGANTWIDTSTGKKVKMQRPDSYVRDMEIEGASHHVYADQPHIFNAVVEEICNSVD
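Assay system: mouse ABHD4 enzyme, wild type / Also added: fluorescent activity-based probe FP-Rh / Doses: single nominal dose of 8.92 µM, 0.89% DMSO final / Timing: 45 min compound pre-incubation plus 60 min probe step, 25 °C / Signal: FP readout, ex 525 nm / em 598 nm / Control set: S159A mutant/DMSO as 100%, compound-well median as 0%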
SIAE inh: human SIAE inhibition, primary screen. SIAE FP-Rh probe binding, fluorescence polarization. inhibition, % at 9.66 µM. hit rate 0.69% among 370,000. AID 1053197;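 active means inhibition above a cutoff: mean of compounds within the control limits plus 3 SD of those, cut at about 17% in these data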;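 further: 0% = plate median of compound wells and 100% = probe without SIAE protein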
TCR-CD3 inh: human TCR-CD3 binding inhibition | TAMRA-labeled TCR probe fluorescence, biochemical | hit rate 0.37% among 360,000 | inhibition, % at 9.4 µM | AID 651800; in the data active means inhibition above about 19%;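 further: recombinant mutant TCR 2C K166C tagged with TAMRA read by polarization; 0% = receptor in buffer alone and 100% = receptor with positive control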
TDP2 absorb: TDP2 (human) inhibition, absorbance primary screen | hit rate 0.34% among 370,000 | inhibition, % at 12.8 µM | O95551 | AID 720702 | recombinant TDP2, T5PNP hydrolysis, p-nitrophenol absorbance 415 nm;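 active means inhibition above the mean of all tested compounds plus 3 SD, set per campaign, cut at about 25% in these data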;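 further: 0% = DMSO with enzyme and 100% = buffer with substrate but no TDP2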
Target sequence (O95551 whole entry, looked up): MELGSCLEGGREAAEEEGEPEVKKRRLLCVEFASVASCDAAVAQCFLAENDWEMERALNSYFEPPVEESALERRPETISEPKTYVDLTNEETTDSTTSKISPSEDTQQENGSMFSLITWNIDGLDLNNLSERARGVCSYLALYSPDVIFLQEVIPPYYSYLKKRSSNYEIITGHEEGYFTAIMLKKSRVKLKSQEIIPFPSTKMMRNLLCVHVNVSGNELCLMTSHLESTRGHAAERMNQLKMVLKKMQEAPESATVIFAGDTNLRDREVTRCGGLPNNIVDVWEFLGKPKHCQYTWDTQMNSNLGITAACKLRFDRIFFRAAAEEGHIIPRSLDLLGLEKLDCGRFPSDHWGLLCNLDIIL
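Incubation: 2 h at 37 °C; Test system: recombinant human TDP2; Quantity: enzyme 120 nM; Read-out basis: percent inhibition; Medium: 50 mM Tris-HCl pH 7.5 with Mg2+, KCl, DTT, BSA; Repeats: single replicate; Compound: 12.8 µM single point, 1% DMSO; Signal: epi absorbance; Reagent: 5 mM T5PNP chromogenic substrate; Benchmarks: no-enzyme high, DMSO-plus-enzyme low.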
HTRA1 inhibitor: inhibitors of human serine peptidase HTRA1 | inhibition, % at 5.96 µM | hit rate 0.5% among 340,000 | recombinant HTRA1, FP-rhodamine activity-based probe, fluorescence polarization; in the data active means inhibition above about 36%;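 further: 0% = enzyme with DMSO and 100% = wells lacking enzyme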
SIAE inh conf: human SIAE inhibition, confirmation; shares compounds with SIAE inh; SIAE FP-Rh activity-based probe, fluorescence polarization; inhibition, % at 9.66 µM; hit rate 13% among 2,300; AID 1117263;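 active means mean inhibition of the replicates above the hit cutoff set in the primary screen, cut at about 17% in these data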;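 further: 0% = SIAE with DMSO and probe and 100% = probe without SIAE; inhibitors lower polarization as more probe stays unbound to SIAE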
* marks the source's active call; other numbers are inactive results; x = no result given. Most compounds without a hit are left out; they make up all but 2% or so of the library.

SMILES | PAD4 inh | ABHD4 inh | SIAE inh | TCR-CD3 inh | TDP2 absorb | HTRA1 inhibitor | SIAE inh conf
O=C(N/N=C/c1ccccc1Cl)C1CC1 | -3 | 6 | 5 | 1 | 12 | -6 | x
Cc1ccc(-c2nc(C(F)(F)F)cc(=O)[nH]2)cc1 | 1 | -7 | -3 | -6 | -14 | 4 | x
O=C1NC[C@@H](CCCCN2C[C@H](Cc3ccccc3)N(CCC3CCCCC3)C(=O)C2=O)N(CC2CCCCC2)C1=O | x | 12 | 0 | -2 | -1 | x | x
Cn1c(SCC(=O)NCC2CCCO2)nnc1-c1ccc(Cl)cc1 (centres undefined) | -1 | 4 | 5 | 2 | 12 | 3 | x
COc1cc(/C=N/Nc2ccc(C(F)(F)F)cn2)cc(OC)c1O | x | 17 | 18* | 1 | 2 | 11 | 8
COCCCN1C(=O)[C@H](CC(=O)NCc2ccccc2)[C@]2(C(=O)OC)CCCCC=C12 | x | 0 | 0 | x | 0 | x | x
Cc1ccc(NC2=CC(=O)CC(C)(C)C2)cc1Cl | 0 | -1 | 20* | 4 | 12 | 4 | 0
CCc1nc2c(OCc3ccccc3C(=O)OC)cccn2c1N(C)C(=O)c1cccs1 | x | 4 | 4 | 9 | -9 | x | x
Cc1cccc[n+]1C1C(c2ccc([N+](=O)[O-])cc2)C(C#N)=C(C(=C=[N-])C#N)NC1(O)C1CC1 (centres undefined) | 9 | 10 | 40* | -12 | 9 | 14 | 0
CCN1CCc2c(sc(NC(=S)NC(=O)c3ccc(Cl)cc3)c2C(N)=O)C1 | -2 | 8 | 18* | -3 | 4 | 0 | 1
COc1ccccc1C1CC(c2ccco2)=NN1c1ccccc1 (centres undefined) | -1 | 3 | 17* | 2 | -2 | 10 | -2
Cn1nccc1C(=O)Nc1ccc(S(=O)(=O)N2CCCC2)cc1 | -3 | 8 | 18* | -2 | 20 | 5 | 6
O=C(O)CC(C(=O)O)c1ccc(OCCCCOc2ccc(C(CC(=O)O)C(=O)O)cc2)cc1 (centres undefined) | 0 | 1 | 19* | 15 | 11 | 1 | 1
Cc1ccc(CN2C(=O)C(CC(C)C)Nc3ncnc(N4CCN(c5ccccn5)CC4)c32)cc1 (centres undefined) | -3 | -15 | 4 | 6 | -8 | -37 | x
CC(=O)Nc1ccc(NC(=O)C(C)OC(=O)COc2ccc(Nc3ccccc3)cc2)cc1 (centres undefined) | 0 | 8 | 23* | 0 | 0 | 12 | 8
O=C(N/N=C/c1sc(=O)[nH]c1-[n+]1ccccc1)c1ccccc1[O-] | -3 | 9 | 8 | 3 | 9 | 7 | x
COC(=O)C1CN(Cc2cn(Cc3ccc(Cl)cc3)nn2)CCS(=O)(=O)N1Cc1ccccc1 (centres undefined) | x | 4 | 1 | x | 2 | x | x
CCCCC(=O)NC(c1ccc([N+](=O)[O-])cc1)c1c(O)ccc2ccccc12 (centres undefined) | -3 | -29 | -2 | 1 | 0 | -30 | x
NC(=O)C1CCN(c2nc(-c3cccs3)cs2)CC1 | 6 | x | x | x | x | 2 | x
CC(C)(C)c1ccc(/C=C/C(=O)c2ccc(NC3=NCCCS3)cc2)cc1 | -1 | 4 | 21* | 1 | -4 | -56 | 12
O=C(CCc1c[nH]c2ccccc12)Nc1ccc(Oc2cccnc2)cc1 | x | -9 | 22* | 2 | 0 | x | 32*
COc1ccc(NC(=O)N(C)C[C@H]2Oc3ccc(NS(=O)(=O)c4ccc(F)cc4)cc3C(=O)N([C@H](C)CO)C[C@@H]2C)cc1 | 2 | 10 | 18* | 5 | 5 | -5 | 3
Cc1noc(C)c1NC(=O)N(C)C[C@@H]1Oc2ccc(NS(=O)(=O)c3c(C)noc3C)cc2C(=O)N([C@H](C)CO)C[C@H]1C | -1 | 4 | 1 | 0 | -2 | 8 | x
Cc1c(C2(O)CCCCC2)[nH]c2ncccc12 | 5 | 3 | -13 | 8 | -26 | 3 | x
Clc1ccc(N/N=C/c2ccncc2)cc1Cl | 5 | 7 | 24* | 3 | -11 | -6 | 19*
SMILES | PAD4 inh | ABHD4 inh | SIAE inh | TCR-CD3 inh | TDP2 absorb | HTRA1 inhibitor | SIAE inh conf
O=C(CSc1nnc(-c2ccccc2)n1-c1ccc(Cl)cc1)NN=Cc1c[nH]c2ccccc12 | x | -1 | 1 | x | -4 | x | x
CCOC(=O)COn1c(=O)c(-c2ccc(Br)cc2)[n+]([O-])c2ccccc21 | x | -5 | 17* | -4 | -15 | 3 | -1
Cn1c(/C(C#N)=C/c2cccc(O)c2)nc2ccccc21 | -3 | 1 | 9 | 2 | -2 | 4 | x
Cc1ccsc1C(=O)OCC(=O)NCc1cccs1 | x | 5 | 4 | 3 | -5 | 0 | x
C1=C(CCNc2ncnc3c2[nH]c2ccccc23)CCCC1 | -3 | 25 | 23* | 0 | -5 | 6 | 22*
O=C(Nc1ccc([N+](=O)[O-])cc1)Nc1ccc(N2CCOCC2)c2nonc12 | -7 | 0 | 19* | 3 | -1 | 2 | 11
NC(=O)Nc1ccc(C(=O)OCC(=O)N(Cc2ccccc2)C2CCS(=O)(=O)C2)cc1 (centres undefined) | -1 | 0 | 0 | 5 | -1 | 2 | x
COc1cc(NC(=O)Nc2nc(C(N)C3CCCCC3)cs2)cc(OC)c1OC (centres undefined) | x | 12 | 21* | -11 | -3 | x | 10
O=C(CNS(=O)(=O)c1cccs1)N1CCN(c2ncccn2)CC1 | x | 3 | 2 | x | 5 | x | x
COc1cc2ncnc(NCCCN3CCOCC3)c2cc1OC | -1 | -1 | 38* | -3 | -4 | -1 | 1
Cc1c(C(=O)NCCC2=CCCCC2)cccc1[N+](=O)[O-] | -6 | -3 | 0 | 4 | 2 | -1 | x
O=C(Nc1ccc2c(c1)OCO2)c1ccc(N2CCCC2)c([N+](=O)[O-])c1 | -1 | 7 | 22* | 2 | -2 | 5 | 3
Cc1ccc(Cn2c(=O)c3c(nc4n3CCN4Cc3ccco3)n(C)c2=O)cc1 | -1 | -2 | 4 | 2 | -6 | -5 | x
Clc1ccc(-c2csc(N3CCCCCC3)n2)cc1 | 1 | -14 | 76* | -5 | -19 | 0 | 5
S=C(NCCCn1ccnc1)Nc1cccc(Cl)c1 | -2 | -1 | 20* | 7 | 3 | 0 | 0
COc1ccc(COC[C@H](C)N2C[C@@H](C)[C@H](CN(C)S(=O)(=O)c3ccc(F)cc3)OCCCC[C@H](C)Oc3ccc(NC(=O)Nc4ccccc4)cc3C2=O)cc1 | x | -39 | -9 | x | 4 | x | x
COC(=O)Oc1ccc(/C=N/NC(=O)CN(c2ccccc2Br)S(C)(=O)=O)cc1OC | -1 | -1 | 22* | -1 | 8 | 8 | 15
CCOc1cc(/C=N/NC(=O)c2cccc([N+](=O)[O-])c2)ccc1OS(=O)(=O)c1ccccc1 | -2 | 15 | 22* | 18 | 6 | -6 | -8
COc1ccc(C(=O)N(c2ccc(C)cc2)C2C=CS(=O)(=O)C2)cc1OC (centres undefined) | 2 | -6 | 20* | 4 | -9 | 4 | -5
